Reference: PMC3353655 (Journal of the American Chemical Society, 2012)

Legend:
[1] = molecular target: T1, Sortase B (SrtB) (Staphylococcus aureus, UniProt Q2FZE3); assay: Fluorescence polarization binding of fluorescein-labeled lantipeptides to SrtB
T1 sequence (Q2FZE3 31-244 limits assumed): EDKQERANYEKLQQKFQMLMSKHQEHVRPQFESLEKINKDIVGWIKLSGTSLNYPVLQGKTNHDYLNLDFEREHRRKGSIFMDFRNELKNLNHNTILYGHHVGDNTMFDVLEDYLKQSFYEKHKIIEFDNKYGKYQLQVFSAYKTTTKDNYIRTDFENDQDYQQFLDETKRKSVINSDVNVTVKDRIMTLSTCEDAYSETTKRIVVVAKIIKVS
Outline: (§1)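 Binding constants were measured by fluorescence polarization. Test compounds were synthetic lantipeptides labeled with 5-carboxyfluorescein, with a C-terminal polyethylene glycol tail added for solubility. Sortase B was run in the same format as Sortase A. Each data point is the average of at least three independent measurements.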

[2] = system: SrtA; assay: Inhibition of SrtA catalyzed cleavage of a peptide substrate; assay type: biochemical, Staphylococcus aureus; details: peptide at a concentration of up to 1 mM; data not shown
Outline: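 SrtA cleaved a peptide substrate; this reaction has a Km of 80 μM. The test compound was tested at concentrations up to 1 mM.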

[3] = molecular target: T2, Sortase A (SrtA) (Staphylococcus aureus, UniProt Q2FV99); assay: Fluorescence polarization binding of fluorescein-labeled lantipeptides to SrtA; details: SrtA binding compared with 2(2S,6R)
T2 sequence (Q2FV99 60-206 limits assumed): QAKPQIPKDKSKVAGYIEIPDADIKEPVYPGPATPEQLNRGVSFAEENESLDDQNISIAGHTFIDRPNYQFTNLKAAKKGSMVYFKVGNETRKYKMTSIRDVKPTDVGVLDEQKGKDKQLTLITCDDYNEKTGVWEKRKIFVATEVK
Outline: as §1

| SMILES | affinity to SrtB (in words) ([1]; fluorescein-labeled peptide) | Kd ([1]; read-out: Kd [μM], SrtB, SrtA was replaced by Sortase B (SrtB), 50 mM Tris HCl, 50 mM NaCl, 5 mM CaCl2, 1.2 mM TCEP, average of at least three independent measurements) [µM] | inhibition of SrtA catalyzed cleavage of a peptide substrate [2] | fold weaker binder than 2(2S,6R) [3] [fold] |
| --- | --- | --- | --- | --- |
| CC[C@H](C)[C@H](NC(=O)[C@H](CCCNC(=N)N)NC(=O)CNC(=O)[C@H](Cc1c[nH]c2ccccc12)NC(=O)[C@@H]1CSC[C@@H](NC(=O)[C@H](Cc2ccc(O)cc2)NC(=O)[C@H](Cc2c[nH]c3ccccc23)NC(=O)[C@H](CC(C)C)NC(=O)CNC(=O)[C@H](CCCNC(=N)N)NC(=O)c2ccc3c(c2)C(=O)OC32c3ccc(O)cc3Oc3cc(O)ccc32)C(=O)N[C@@H](CC(C)C)C(=O)N[C@@H](CO)C(=O)N1)C(=O)NCC(=O)N[C@@H](CCCNC(=N)N)C(=O)N[C@@H](CCCNC(=N)N)C(=O)NCCCOCCOCCOCCCNC(=O)CCC(=O)NCCCOCCOCCOCCCNC(=O)CCC(=O)NCCCOCCOCCOCCCNC(=O)CCC(=O)N[C@@H](C)C(=O)O [2(2S,6R)] | no detectable affinity | > 300 | unable to inhibit | – |
| CC[C@H](C)[C@H](NC(=O)[C@H](CCCNC(=N)N)NC(=O)CNC(=O)[C@H](Cc1c[nH]c2ccccc12)NC(=O)[C@@H]1CSC[C@@H](NC(=O)[C@H](Cc2ccc(O)cc2)NC(=O)[C@H](Cc2c[nH]c3ccccc23)NC(=O)[C@H](CC(C)C)NC(=O)CNC(=O)[C@H](CCCNC(=N)N)NC(=O)c2ccc3c(c2)C(=O)OC32c3ccc(O)cc3Oc3cc(O)ccc32)C(=O)N[C@@H](CC(C)C)C(=O)N[C@@H]([C@@H](C)O)C(=O)N1)C(=O)NCC(=O)N[C@@H](CCCNC(=N)N)C(=O)N[C@@H](CCCNC(=N)N)C(=O)NCCCOCCOCCOCCCNC(=O)CCC(=O)NCCCOCCOCCOCCCNC(=O)CCC(=O)NCCCOCCOCCOCCCNC(=O)CCC(=O)N[C@@H](C)C(=O)O [6(2S,6R)] | – | – | – | 10 |
